This is an account of results in ChEMBL document CHEMBL3244336, “Antitumor agents. 1. 1,4-Bis[(aminoalkyl)amino]-9,10-anthracenediones” (J Med Chem, 1979).

Data set [1] is described as follows: Toxicity in […] assessed as maximum tolerated dose administered as once each 4 days for 3 total injection. Conditions: mouse, in vivo, ip. It counts as organism-based, P388.
Data set [2] can be described thus: Therapeutic index, ratio of MTD for mouse P388 cells allografted ip dosed mouse to MED for mouse P388 cells allografted in ip dosed mouse administered as single dose. It counts as organism-based. Conditions: in vivo, read-out: TI. In a few lines:
(§1)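 Therapeutic index is MTD/MED for ip dosing, either single or once every 4 days ×3. MTD is the 10% lethal dose in normal mice over 21 days. MED is the dose giving a 40% life-span increase in P388-bearing mice. Both come from log dose-response regression lines.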

The subject of data set [3] is P388. In words: Antitumor activity against mouse P388 cells allografted in ip dosed mouse assessed as dose providing 40% increase in life span administered as once each 4 days for 3 total injection. The class given is functional. In a few lines:
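P388 tumor-bearing mice dosed ip, either once as a single dose or once every 4 days for three injections. It was read from regression lines of log dose-response data.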

Data set [4] in a line: Therapeutic index, ratio of MTD for mouse P388 cells allografted ip dosed mouse to MED for mouse P388 cells allografted in ip dosed mouse administered as once each 4 days for 3 total injection. The class given is organism-based. The conditions noted are these: in vivo, read-out: TI. In a few lines:
as §1

For data set [5], the system named is L5178Y. In words: Ratio of adriamycin to compound for inhibition of RNA synthesis in mouse L5178Y cells. It counts as functional.
Data set [6] concerns B16. In words: Antitumor activity against mouse B16 cells allografted in BDF1 mouse assessed as increase of median life span at 0.8 mg/kg, ip on day 1 to 9 measured up to 80 days relative to control. The class given is functional. Conditions: route intraperitoneal. The gist of the method:
(§2)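 BDF1 mice implanted ip with a homogenate from 0.05 g of B16 tumor. Test agent given ip on days 1-9. Deaths recorded for 80 days. Result is % increase in median life span over untreated controls. "Cures" are survivors/total at 80 days.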

In data set [7] the test system is P388. In words: Antitumor activity against mouse P388 cells allografted in ip dosed mouse assessed as minimum effective dose administered as single dose. The conditions noted are these: read-out: MED. It counts as functional. In a few lines:
(§3)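 Drug given ip to P388 tumor-bearing mice, either once as a single dose or once each 4 days for three injections. Minimum effective dose defined as the dose giving 40% increase in life span over control, read from regression lines of log dose-response data.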

Data set [8] concerns P388. In words: Antitumor activity against mouse P388 cells allografted in mouse assessed as increase of median life span at 1.6 mg/kg, ip on day 1, 5 and 9 measured up to 60 days relative to control. It counts as functional. Conditions: route intraperitoneal. In a few lines: (§4)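 BDF1 or CDF1 mice inoculated ip with ascitic P388 leukemia cells. Dosing ip on days 1, 5 and 9. Deaths recorded for 60 days; % increase in median life span over controls. "Cures" are survivors/total at 60 days.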

A short description of data set [9]: Toxicity in […] assessed as maximum tolerated dose administered as single dose. The class given is organism-based, P388. The conditions noted are these: mouse, in vivo, ip.
Data set [10] concerns P388. In words: Antitumor activity against mouse P388 cells allografted in ip dosed mouse assessed as minimum effective dose administered as once each 4 days for 3 total injection. It counts as functional. The conditions noted are these: 96 h, read-out: MED. The gist of the method: as §3
Data set [11] has as its system L5178Y. In words: Ratio of adriamycin to compound for inhibition of DNA synthesis in mouse L5178Y cells. It counts as functional.
The test system of data set [12] is B16. In words: Antitumor activity against mouse B16 cells allografted in BDF1 mouse assessed as increase of median life span at 100 mg/kg, ip on day 1 to 9 measured up to 80 days relative to control. The class given is functional. The conditions noted are these: route intraperitoneal. In a few lines: as §2
In data set [13] the test system is P388. In words: Antitumor activity against mouse P388 cells allografted in mouse assessed as increase of median life span at 200 mg/kg, ip on day 1, 5 and 9 measured up to 60 days relative to control. Conditions: route intraperitoneal. The class given is functional. In a few lines: as §4
The subject of data set [14] is B16. In words: Antitumor activity against mouse B16 cells allografted in BDF1 mouse assessed as increase of median life span at 200 mg/kg, ip on day […] measured up to 80 days relative to control. The conditions noted are these: route intraperitoneal. It counts as functional.

Structures are written as SMILES. Where only a bound is given, the exact number is not on record here.

Regarding `Cl.Cl.O=C1c2c(O)ccc(O)c2C(=O)c2c(NCCNCCO)ccc(NCCNCCO)c21` [MITOXANTRONE HYDROCHLORIDE], the MTD at 96 h in [1] stood at 3.4 mg/kg. For the same molecule, the selectivity ratio in data set [2] turned out to be 28. Besides, the Activity in data set [3] was found to be 300 mg/kg. Further, the selectivity ratio at 96 h in data set [4] stood at 148. For the same molecule, the Ratio in data set [5] is reported as 7; in [11], 4. The ILS at 0.8 mg/kg in data set [6] was more than 272%. Moreover, the minimal effective dose was 0.15 mg/kg in data set [7] and 0.023 mg/kg in data set [10]. The increase in life span (ILS) at 1.6 mg/kg in [8] is more than 500%. Also, the MTD in data set [9] is 4.2 mg/kg.

Turning to `O=C1c2c(O)ccc(O)c2C(=O)c2c(NCCNCCN3CCOCC3)ccc(NCCNCCN3CCOCC3)c21`, the ILS at 100 mg/kg in [12] amounted to 233%. For the same molecule, in data set [13], the ILS at 200 mg/kg is 136%.

As to `O=C1c2c(O)ccc(O)c2C(=O)c2c(NCCN(CCO)CCO)ccc(NCCN(CCO)CCO)c21`, the ILS at 200 mg/kg in data set [14] came out at 212%; in data set [13] it was 306%.

By MTD is commonly meant the highest dose tested that stayed within the study's limit of toxicity. What is called ILS is the gain in survival time of treated over control animals, in per cent.
